Consider two compounds from ChEMBL document CHEMBL1800056, “Discovery of 2-(6-{[(6-fluoroquinolin-2-yl)methyl]amino}bicyclo[3.1.0]hex-3-yl)-N-hydroxypyrimidine-5-carboxamide (CHR-3996), a class I selective orally active histone deacetylase inhibitor” (J Med Chem, 2010).

Data set [1] in a line: AUC (0 to t) in spleen of CD1 mouse at 3 mg/kg, po. Format: ADME, organism-based. Also noted: dose 3 mg/kg, route oral. The gist of the method:
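Oral cassette PK in CD1 mice: four compounds per cassette, each at 3 mg/kg po. AUC0-t (ng h/mL) measured in plasma and spleen; spleen/plasma AUC ratio reported.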

The next data set deals with Cytochrome P450 2D6 (Homo sapiens, UniProt P10635). The data set is described as follows: Inhibition of CYP2D6. Type of data set: ADME.
Another data set addresses Cytochrome P450 2C19 (Homo sapiens, UniProt P33261). The data set is described as follows: Inhibition of CYP 2C19 at < 10 uM. Format: ADME.
Data set [2] in a line: Aqueous solubility of the compound in PBS at pH 5.5. Format: physicochemical.
Data set [3] in a line: Aqueous solubility of the compound in PBS at pH 7.4. Type of data set: physicochemical.
The nature of data set [4]: Clearance in rat at 1 mg/kg, iv. Format: ADME, organism-based. Also noted: dose 1 mg/kg, route intravenous. The following applies: in vivo. The gist of the method:
(§1)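 Rat single dose, iv 1 mg/kg or po 10 mg/kg, both in 1% DMSO-HPβC (11.25% w/v). AUC0-t in ng h/mL, clearance in (mL/min)/kg, t1/2 in h, F in %.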

Data set [5] can be described thus: AUC (0 to t) in dog at 10 mg/kg, po. Type of data set: ADME, organism-based, Canis lupus familiaris. Also noted: dose 10 mg/kg, route oral. The following applies: plasma. In short, it runs like this:
(§2)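 Dog single dose: iv 1 mg/kg in 5% DMSO-HPβC (11.25% w/v); po 10 mg/kg in 5% DMSO-saline. AUC0-t in ng h/mL, clearance in (mL/min)/kg, t1/2 in h, F in %.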

Data set [6] in a line: Half life in dog at 10 mg/kg, po. Type of data set: ADME, organism-based, Canis lupus familiaris. Also noted: dose 10 mg/kg, route oral. The note with it: in vivo. The gist of the method: as §2
A short description of data set [7]: Half life in rat at 10 mg/kg, po. Format: ADME, organism-based. The note with it: in vivo. Also noted: dose 10 mg/kg, route oral. In short, it runs like this: as §1
The subject of the next data set is Rattus norvegicus. The experiment in a line: Oral bioavailability in rat at 10 mg/kg. Type of data set: ADME, organism-based. The note with it: in vivo. In short, it runs like this: as §1
The target of data set [8] is Protein deacetylase HDAC6 (Homo sapiens, UniProt Q9UBN7). The data set is described as follows: Inhibition of human recombinant HDAC6 using fluor de Lys as substrate by fluorometric analysis.
The nature of data set [9]: Antiproliferative activity against human […] cells after 72 hrs by WST-1 assay. The note with it: Homo sapiens, MCR5-SV2, 72 h. Format: functional. The gist of the method: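 Cells seeded at (1-5) × 10³/well in serum-containing medium for 24 h at 37 °C, 5% CO₂. Inhibitor added at 0.6-10000 nM for 72 h, with WST-1 pulse over the final 4 h. Formazan read at 450 nm (reference 650 nm). Expressed as % inhibition of vehicle response; GI50 is the concentration inhibiting 50% of vehicle response; n = 6 replicates.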
In general terms: Formazan colour is commonly taken as a measure of viable cells.

Data set [10] relates to HCT-116. The data set is described as follows: Ratio of GI50 for SAHA to compound for human HCT116 cells after 72 hrs by WST-1 assay. Format: functional. In short, it runs like this:
(§3)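 Cells seeded at (1-5) × 10³/well in serum-containing medium and grown 24 h at 37 °C, 5% CO₂. They were then exposed for 72 h to HDAC inhibitor (0.6-10000 nM), with SAHA run alongside in the same panel. WST-1 was added for the final 4 h and read at 450 nm (650 nm reference). GI50 taken as 50% inhibition of the vehicle response, n = 6.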

The test system of data set [11] is LoVo. The data set is described as follows: Ratio of GI50 for SAHA to compound for human LoVo cells after 72 hrs by WST-1 assay. Type of data set: functional. In short, it runs like this:
as §3

For another data set, the system named is A2780. The experiment in a line: Ratio of GI50 for SAHA to compound for human A2780 cells after 72 hrs by WST-1 assay. Type of data set: functional. The gist of the method: as §3
The subject of a further data set is DU-145. The experiment in a line: Ratio of GI50 for SAHA to compound for human DU145 cells after 72 hrs by WST-1 assay. Type of data set: functional. The gist of the method: as §3
A further data set deals with PC-3. The data set is described as follows: Ratio of GI50 for SAHA to compound for human PC3 cells after 72 hrs by WST-1 assay. Type of data set: functional. In short, it runs like this: as §3
The next data set deals with MIA PaCa-2. The experiment in a line: Ratio of GI50 for SAHA to compound for human MIAPaCa2 cells after 72 hrs by WST-1 assay. Format: functional. The gist of the method: as §3
In a further data set the test system is COR-L23. The data set is described as follows: Ratio of GI50 for SAHA to compound for human COR-L23 cells after 72 hrs by WST-1 assay. Format: functional. The gist of the method:
as §3

The next data set concerns MOLT-4. The data set is described as follows: Ratio of GI50 for SAHA to compound for human MOLT4 cells after 72 hrs by WST-1 assay. Format: functional. In short, it runs like this:
as §3

The next data set relates to HuT78. The data set is described as follows: Ratio of GI50 for SAHA to compound for human HUT78 cells after 72 hrs by WST-1 assay. Format: functional. In short, it runs like this: as §3
Data set [12] relates to HCT-116. The experiment in a line: Antitumor activity against human HCT116 cells xenografted in BALB/c mouse assessed as suppression of tumor growth at 50 mg/kg, po administered QD for 14 days. Type of data set: functional, organism-based. Also noted: dose 50 mg/kg. The gist of the method:
(§4)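 HCT116 xenografts in female nude BALB/c mice, run at EpiStem. Oral daily dosing for 14 days in 5% DMSO-saline at 50 or 75 mg/kg. Tumor volume measured relative to start; drug concentrations in tumor and plasma measured.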
In general terms: Xenograft models place foreign cells or tissue in a host animal.

Data set [13] can be described thus: Drug level in tumor of BALB/c mouse at 50 mg/kg, po administered daily for 14 days. Format: ADME, organism-based, Neoplasm. Also noted: dose 50 mg/kg, route oral. The note with it: read-out: Drug uptake. In short, it runs like this: as §4
Data set [14] relates to LoVo. The data set is described as follows: Antitumor activity against human LoVo cells xenografted in nude BALB/c mouse assessed as reduction in tumor volume at 50 mg/kg, po administered QD for 19 days. Format: functional, organism-based. Also noted: dose 50 mg/kg. In short, it runs like this: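 LoVo colorectal xenograft grown subcutaneously in female BALB/c nude mice, run at EpiStem. Compound given orally daily at 25 or 50 mg/kg; tumor volume followed.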

Data set [15] has as its system Mus musculus. The data set is described as follows: Toxicity in human HCT116 cells xenografted CrTac:NCr-Fox1 nude mouse at 50 mg/kg, po administered daily for 16 days. Format: organism-based, HCT-116. Also noted: dose 50 mg/kg, route oral. The note with it: in vivo, 384 h. In short, it runs like this: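 Female CrTac:NCr-Fox1(nu) athymic mice, 6-8 weeks old, given bilateral sc HCT116 implants (2 million cells). Oral dosing at 50 mg/kg in 10% DMSO-saline, once daily from day 6 (tumors ~5 mm mean diameter) until day 16. Controls received vehicle. Tumor size and body weight recorded three times weekly.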

The test system of data set [16] is Mus musculus. The experiment in a line: In-vivo inhibition of HDAC1 in human HCT116 cells xenografted CrTac:NCr-Fox1 nude mouse assessed as histone acetylation at 50 mg/kg, po administered daily for 16 days measured after hrs by Western blot analysis relative to control. Also noted: dose 50 mg/kg. Type of data set: functional, organism-based. The following applies: HCT-116. In short, it runs like this:
(§5)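 Female CrTac:NCr-Fox1(nu) mice, 6-8 weeks old, bearing bilateral sc HCT116 tumors (2 million cells). Daily oral 50 mg/kg in 10% DMSO-saline from day 6 (tumors ~5 mm) to day 16; vehicle controls. Tumor lysates taken 0.5, 1.0 and 4 h after the last dose. Western blot for acetylated histone H3 or α-tubulin, normalized to GAPDH.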

Data set [17] concerns Mus musculus. The experiment in a line: In-vivo inhibition of HDAC6 in human HCT116 cells xenografted CrTac:NCr-Fox1 nude mouse assessed as alpha-tubulin acetylation at 50 mg/kg, po administered daily for 16 days by Western blot analysis relative to control. Type of data set: functional, organism-based. Also noted: dose 50 mg/kg. The following applies: HCT-116. In short, it runs like this: as §5

The nature of data set [18]: Ratio of drug level in spleen to plasma of CrTac:NCr-Fox1(nu) athymic mouse at 50 mg/kg, po administered daily for 16 days. Format: ADME, organism-based. Also noted: dose 50 mg/kg, route oral. In short, it runs like this: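 Female CrTac:NCr-Fox1(nu) athymic mice, 6-8 weeks old, inoculated bilaterally sc with 2 million HCT116 colon carcinoma cells. Dosing at 50 mg/kg po daily in 10% DMSO-saline started on day 6 (tumors approx. 5 mm diameter). Controls received vehicle alone. On day 16, plasma, spleen and tumor were collected and frozen for PK assays of drug levels.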

Data set [19] in a line: Drug level in tumor of BALB/c mouse at 75 mg/kg, po administered daily for 14 days. Format: ADME, organism-based, Neoplasm. Also noted: dose 75 mg/kg, route oral. The following applies: read-out: Drug uptake. In short, it runs like this: as §4

The structures appear in SMILES notation. In brackets after ≈: the same amount, converted by molar mass. Activity calls are given as the source filed them. No cut-off for these calls is given here.

One may read the AUC(0-t) as exposure summed from dosing to a finite time, without extrapolation to infinity. The low end stands for less exposure, the high end for more exposure. In general, IC50 refers to the concentration needed to halve the response being measured. As usually defined, the solubility is the dissolved amount per volume that the medium holds. Read a high solubility as much dissolved substance. What is called clearance is the rate of elimination divided by the concentration. A low value points to a low capacity for elimination. In general, half-life refers to the time in which the quantity being followed falls by half. Low values mean fast loss, high ones slow loss. In general, GI50 refers to the concentration at which growth is held to half of that of the control. The Kp is tissue or fluid exposure divided by exposure in the circulation.

Chain of Protein deacetylase HDAC6 (Q9UBN7 whole entry): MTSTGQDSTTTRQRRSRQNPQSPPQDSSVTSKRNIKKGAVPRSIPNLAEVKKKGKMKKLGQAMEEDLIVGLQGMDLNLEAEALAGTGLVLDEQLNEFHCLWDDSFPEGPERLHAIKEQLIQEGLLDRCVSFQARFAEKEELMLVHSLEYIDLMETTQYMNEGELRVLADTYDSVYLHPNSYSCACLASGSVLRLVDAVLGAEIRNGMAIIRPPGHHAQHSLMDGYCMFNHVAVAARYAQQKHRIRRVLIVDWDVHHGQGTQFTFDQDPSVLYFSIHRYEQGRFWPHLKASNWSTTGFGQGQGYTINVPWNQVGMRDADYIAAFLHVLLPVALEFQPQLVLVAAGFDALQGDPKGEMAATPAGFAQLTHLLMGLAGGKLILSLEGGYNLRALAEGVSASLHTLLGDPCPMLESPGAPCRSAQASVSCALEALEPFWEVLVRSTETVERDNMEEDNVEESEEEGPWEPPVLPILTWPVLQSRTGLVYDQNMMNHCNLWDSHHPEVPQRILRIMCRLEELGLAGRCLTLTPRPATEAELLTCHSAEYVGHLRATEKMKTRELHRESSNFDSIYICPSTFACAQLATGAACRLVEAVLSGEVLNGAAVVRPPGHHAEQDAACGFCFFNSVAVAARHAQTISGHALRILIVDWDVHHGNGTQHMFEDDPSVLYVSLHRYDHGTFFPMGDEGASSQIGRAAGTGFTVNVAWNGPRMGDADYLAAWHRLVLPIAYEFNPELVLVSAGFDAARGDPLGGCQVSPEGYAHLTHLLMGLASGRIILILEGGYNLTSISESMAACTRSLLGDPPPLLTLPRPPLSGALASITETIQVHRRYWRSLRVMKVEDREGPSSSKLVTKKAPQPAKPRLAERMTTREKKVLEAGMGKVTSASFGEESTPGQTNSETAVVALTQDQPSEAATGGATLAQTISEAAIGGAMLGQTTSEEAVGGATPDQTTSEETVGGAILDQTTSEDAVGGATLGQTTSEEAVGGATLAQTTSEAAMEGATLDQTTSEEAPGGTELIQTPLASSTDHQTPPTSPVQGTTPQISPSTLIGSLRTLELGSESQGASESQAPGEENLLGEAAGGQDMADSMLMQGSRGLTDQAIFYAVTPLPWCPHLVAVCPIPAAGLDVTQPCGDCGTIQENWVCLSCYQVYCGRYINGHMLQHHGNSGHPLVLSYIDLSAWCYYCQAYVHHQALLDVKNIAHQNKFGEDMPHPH
Chain of Cytochrome P450 2D6 (P10635 whole entry): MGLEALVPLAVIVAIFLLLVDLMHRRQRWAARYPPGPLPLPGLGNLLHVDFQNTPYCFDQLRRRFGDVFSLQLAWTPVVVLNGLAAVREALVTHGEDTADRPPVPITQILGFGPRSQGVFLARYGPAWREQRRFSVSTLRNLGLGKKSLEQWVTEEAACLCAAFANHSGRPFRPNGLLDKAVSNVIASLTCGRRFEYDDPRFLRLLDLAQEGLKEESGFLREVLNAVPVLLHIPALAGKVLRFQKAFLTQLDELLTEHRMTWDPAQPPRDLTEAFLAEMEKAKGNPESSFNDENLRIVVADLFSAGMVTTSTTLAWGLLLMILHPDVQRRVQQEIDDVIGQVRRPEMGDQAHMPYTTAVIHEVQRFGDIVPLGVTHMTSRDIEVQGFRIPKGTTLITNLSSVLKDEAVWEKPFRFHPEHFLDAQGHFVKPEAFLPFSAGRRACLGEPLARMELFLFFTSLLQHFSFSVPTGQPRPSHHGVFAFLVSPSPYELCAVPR
Chain of Cytochrome P450 2C19 (P33261 whole entry): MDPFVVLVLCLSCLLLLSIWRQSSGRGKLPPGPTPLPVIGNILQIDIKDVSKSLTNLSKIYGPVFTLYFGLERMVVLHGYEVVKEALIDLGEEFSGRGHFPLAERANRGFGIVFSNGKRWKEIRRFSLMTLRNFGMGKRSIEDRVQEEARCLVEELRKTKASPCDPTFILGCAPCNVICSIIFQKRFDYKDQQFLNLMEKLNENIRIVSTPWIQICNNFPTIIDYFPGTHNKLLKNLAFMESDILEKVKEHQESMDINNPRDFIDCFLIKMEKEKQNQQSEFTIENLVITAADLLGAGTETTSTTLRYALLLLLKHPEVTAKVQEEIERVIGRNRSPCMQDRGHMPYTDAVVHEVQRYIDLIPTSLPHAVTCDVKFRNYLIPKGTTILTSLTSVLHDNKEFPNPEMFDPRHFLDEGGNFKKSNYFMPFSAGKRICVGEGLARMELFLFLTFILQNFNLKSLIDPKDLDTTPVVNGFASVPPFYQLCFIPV

`O=C(NO)c1cnc(N2C[C@@H]3[C@H](C2)[C@H]3NCc2ccc3cc(F)ccc3n2)nc1` [NANATINOSTAT]: the AUC(0-t) in data set [1] was found to be 775 ng·h/mL; in [5], 950 ng·h/mL. Besides, the concentration for half-maximal inhibition (IC50) is more than 50 µM against Cytochrome P450 2D6 and 2.1 µM in [8]. The “inhibition (INH)” value against Cytochrome P450 2C19 was “Not Active”. For the same compound, the solubility is 3 µg/mL (≈ 7.61 µM) in data set [2] and 1 µg/mL (≈ 2.54 µM) in data set [3]. In data set [4], this compound yielded a clearance of 134 mL/min/kg. The half-life in data set [6] was 0.9 h; in data set [7] it was 5.2 h. In the data set on Rattus norvegicus, the F turned out to be 27%. Besides, in data set [9], halving of growth (GI50) required 0.11 µM. Also, the RatioGI50 with HCT-116 [10] was found to be 10.3; in the data set on LoVo [11] it was 12.1; with A2780 it was 15; with DU-145, 21.9; in the data set on PC-3, 12.5; in the data set with MIA PaCa-2 it was 12.5. The values for the RatioGI50 with COR-L23, in the data set on MOLT-4 and with HuT78 were 10.5, 21.6 and 9.5, respectively. For the same compound, the outcome in the data set with HCT-116 [12] and in the data set on LoVo [14] was Active. Moreover, the concentration at 336 h in data set [13] was found to be 133 ng/mL.
On to `O=C(NO)c1cnc(N2C[C@@H]3[C@H](C2)[C@H]3NCc2ccc(Cl)cc2)nc1`, for which the AUC(0-t) was found to be 436 ng·h/mL in data set [1] and 1480 ng·h/mL in [5]. Further, the IC50 on Cytochrome P450 2D6 is 10 µM; in [8], 3.3 µM. Besides, the “inhibition (INH)” value against Cytochrome P450 2C19 was “Not Active”. Further, in the data set on Mus musculus [15], the Activity result is given as “Non-toxic”. The inhibition result in the data set with Mus musculus [16] was “Active”. Also, the inhibition entry with Mus musculus [17] was “inactive”. Further, the Kp at 384 h in data set [18] turned out to be 4. Besides, the concentration at 336 h in [19] worked out at 28 ng/mL.
